Experiments:
[1] = system: Mammalian orthoreovirus 1; test: Antiviral activity against Reovirus 1 in african green monkey Vero cells assessed as protection against virus-induced cytopathicity; assay type: functional, organism-based; conditions: Mammalian orthoreovirus 1, Vero
In short: (§1)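 Confluent cell monolayers inoculated with 100 CCID₅₀ virus. After 1-2 h adsorption, residual virus removed and cultures incubated with varying compound concentrations. Cytopathicity scored once it reached completion in untreated infected controls. EC₅₀ = dose reducing virus-induced cytopathogenicity by 50%.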

Influenza B virus [2] = test: Antiviral activity against influenza B virus in MDCK cells assessed as reduction of virus-induced cytopathicity by MTS method; assay type: functional, organism-based
[3] = target: Human immunodeficiency virus type 1 reverse transcriptase (Human immunodeficiency virus 1, UniProt Q72547, L100I); test: Inhibition of HIV1 reverse transcriptase p66/p51 L100I mutant; conditions: read-out: IC50
In short: (§2)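 Substrate was 0.5 µg poly(rA)/oligo(dT) 10:1 (0.3 µM 3′-OH ends) with 10 µM [³H]dTTP, at 37 °C. Acid-precipitable radioactivity was counted on GF/C filters after TCA washes.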

Influenza B virus [4] = test: Antiviral activity against influenza B virus in MDCK cells assessed as reduction of virus-induced cytopathicity by visual cytopathic effect scoring method; assay type: functional, organism-based
Influenza A virus [5] = test: Antiviral activity against influenza H1N1 virus in MDCK cells assessed as reduction of virus-induced cytopathicity by MTS method; assay type: functional, organism-based; conditions: Influenza A virus, H1N1, MDCK
[6] = system: Human immunodeficiency virus 1; test: Antiviral activity against HIV1 with reverse transcriptase L100I mutation in human CEM cells assessed as protection against virus-induced cytopathicity; assay type: functional, organism-based; conditions: Human immunodeficiency virus 1, CCRF-CEM
In short: (§3)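 CEM cells (~3 × 10⁵ cells/mL) were infected with ~100 CCID₅₀ virus per mL and seeded with serial compound dilutions. After 4 days at 37 °C, syncytium (giant cell) formation was scored microscopically. EC₅₀ is the concentration giving 50% protection against virus cytopathicity.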

[7] = system: Human immunodeficiency virus 1; test: Antiviral activity against HIV1 with reverse transcriptase Y181C mutation in human CEM cells assessed as protection against virus-induced cytopathicity; assay type: functional, organism-based; conditions: Human immunodeficiency virus 1, CCRF-CEM; in short: as §3
Influenza A virus H3N2 [8] = test: Antiviral activity against influenza H3N2 virus in MDCK cells assessed as reduction of virus-induced cytopathicity by MTS method; assay type: functional, organism-based
[9] = system: Human immunodeficiency virus 1; test: Antiviral activity against HIV1 with reverse transcriptase K103N mutation in human CEM cells assessed as protection against virus-induced cytopathicity; assay type: functional, organism-based; conditions: Human immunodeficiency virus 1, CCRF-CEM; in short: as §3
[10] = target: Human immunodeficiency virus type 1 reverse transcriptase (Human immunodeficiency virus 1, UniProt Q72547, Y181I); test: Inhibition of HIV1 reverse transcriptase p66/p51 Y181I mutant; conditions: read-out: IC50; in short: as §2
Sindbis virus = test: Antiviral activity against Sindbis virus in african green monkey Vero cells assessed as protection against virus-induced cytopathicity; assay type: functional, organism-based; in short: as §1
Coxsackievirus B4 [11] = test: Antiviral activity against Coxsackievirus B4 in human HeLa cells assessed as protection against virus-induced cytopathicity; assay type: functional, organism-based; conditions: Enterovirus B; in short: as §1
[12] = Cytotoxicity against human HEL cells assessed as drug level causing microscopically detectable alteration of normal cell morphology after 3 days; assay type: cell-based
Human alphaherpesvirus 1 [13] = test: Antiviral activity against thymidine kinase deficient and acyclovir resistant HSV1 KOS in human HEL cells assessed as protection against virus-induced cytopathicity; assay type: functional, organism-based; conditions: Human alphaherpesvirus 1, KOS
Human alphaherpesvirus 1 [14] = test: Antiviral activity against HSV1 KOS in human HEL cells assessed as protection against virus-induced cytopathicity; assay type: functional, organism-based; conditions: Human alphaherpesvirus 1, KOS
Felid alphaherpesvirus 1 = test: Antiviral activity against Feline herpesvirus in feline […] cells assessed as inhibition of virus-induced cytopathicity; assay type: functional, organism-based
[15] = system: Human immunodeficiency virus 1; test: Antiviral activity against HIV1 3B in human CEM cells assessed as protection against virus-induced cytopathicity after 4 days; assay type: functional, organism-based; conditions: Human immunodeficiency virus 1, 3B, CCRF-CEM, 96 h
In short: (§4)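 CEM cells (~3 × 10⁵ cells/mL) infected with ~100 CCID₅₀ per mL of HIV-1 (IIIB) or HIV-2 (ROD), then seeded into wells containing compound dilutions. After 4 days at 37 °C, syncytium (giant cell) formation was examined microscopically. EC₅₀ = concentration protecting CEM cells from HIV cytopathicity by 50%.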

[16] = system: Vesicular stomatitis virus; test: Antiviral activity against VSV in human HEL cells assessed as protection against virus-induced cytopathicity; assay type: functional, organism-based
Influenza A virus [17] = test: Antiviral activity against influenza H1N1 virus in MDCK cells assessed as reduction of virus-induced cytopathicity by visual cytopathic effect scoring method; assay type: functional, organism-based
[18] = system: Human immunodeficiency virus 1; test: Antiviral activity against HIV1 with reverse transcriptase Y181I mutation in human CEM cells assessed as protection against virus-induced cytopathicity; assay type: functional, organism-based; conditions: Human immunodeficiency virus 1, CCRF-CEM; in short: as §3
[19] = Cytotoxicity against MDCK cells assessed as drug level causing microscopically detectable alteration of normal cell morphology; assay type: cell-based, Canis lupus familiaris; conditions: dog
[20] = Cytotoxicity against african green monkey Vero cells assessed as drug level causing microscopically detectable alteration of normal cell morphology after 3 days; assay type: cell-based; conditions: chlorocebus sabaeus
In short: (§5)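 Serial compound dilutions added to confluent HeLa or Vero monolayers. MCC = minimum concentration causing microscopically detectable alteration of cell morphology after 3 days of incubation.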

[21] = Cytotoxicity against MDCK cells by MTS assay; assay type: cell-based, Canis lupus familiaris; conditions: dog
[22] = system: Human immunodeficiency virus 2; test: Antiviral activity against HIV2 ROD in human CEM cells assessed as protection against virus-induced cytopathicity after 4 days; assay type: functional, organism-based; conditions: Human immunodeficiency virus 2, ROD, CCRF-CEM, 96 h; in short: as §4
[23] = target: Human immunodeficiency virus type 1 reverse transcriptase (Human immunodeficiency virus 1, UniProt Q72547, K103N); test: Inhibition of HIV1 reverse transcriptase p66/p51 K103N mutant; conditions: read-out: IC50; in short: as §2
[24] = Antiproliferative activity against human Molt4/C8 cells after 3 days; assay type: cell-based; conditions: MOLT-4, 72 h
In short: (§6)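 Cells seeded at 5 × 10⁴ to 7.5 × 10⁴ cells/200 µL with or without serial compound dilutions; incubated at 37 °C for 2 days (L1210) or 3 days (Molt4/C8, CEM). Cell numbers counted with a Coulter counter. CC₅₀ = concentration reducing proliferation by 50% versus untreated controls, read from plots of cell number (% of control) against concentration. Means of at least two independent experiments.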

Vaccinia virus = test: Antiviral activity against Vaccinia virus Lederle in human HEL cells assessed as protection against virus-induced cytopathicity; assay type: functional, organism-based; conditions: Orthopoxvirus vaccinia
L1210 = test: Antiproliferative activity against mouse L1210 cells after 2 days; assay type: cell-based; conditions: L1210, 48 h; in short: as §6
[25] = system: Respiratory syncytial virus; test: Antiviral activity against RSV Long in human HeLa cells assessed as protection against virus-induced cytopathicity; assay type: functional, organism-based; in short: as §1
CCRF-CEM = test: Antiproliferative activity against human CEM cells after 3 days; assay type: cell-based; conditions: 72 h; in short: as §6
[26] = Cytotoxicity against human HeLa cells assessed as drug level causing microscopically detectable alteration of normal cell morphology after 3 days; assay type: cell-based; in short: as §5
Punta Toro virus = test: Antiviral activity against Punta Toro virus in african green monkey Vero cells assessed as protection against virus-induced cytopathicity; assay type: functional, organism-based; in short: as §1
[27] = system: Human immunodeficiency virus 1; test: Antiviral activity against HIV1 with reverse transcriptase Y188L mutation in human CEM cells assessed as protection against virus-induced cytopathicity; assay type: functional, organism-based; conditions: Human immunodeficiency virus 1, CCRF-CEM; in short: as §3
Human respirovirus 3 = test: Antiviral activity against Parainfluenza virus type 3 in african green monkey Vero cells assessed as protection against virus-induced cytopathicity; assay type: functional, organism-based; conditions: Human respirovirus 3, Vero; in short: as §1
[28] = Cytotoxicity against feline CRFK cells by MTS assay; assay type: cell-based, Felis catus; conditions: cat
[29] = target: Human immunodeficiency virus type 1 reverse transcriptase (Human immunodeficiency virus 1, UniProt Q72547); test: Inhibition of HIV1 reverse transcriptase p66/p51; conditions: read-out: IC50
Human alphaherpesvirus 2 = test: Antiviral activity against HSV2 G in human HEL cells assessed as protection against virus-induced cytopathicity; assay type: functional, organism-based; conditions: Human alphaherpesvirus 2, strain G; in short: as §1
Influenza A virus H3N2 [30] = test: Antiviral activity against influenza H3N2 virus in MDCK cells assessed as reduction of virus-induced cytopathicity by visual cytopathic effect scoring method; assay type: functional, organism-based
Coxsackievirus B4 [31] = test: Antiviral activity against Coxsackievirus B4 in african green monkey Vero cells assessed as protection against virus-induced cytopathicity; assay type: functional, organism-based; conditions: Enterovirus B; in short: as §1
[32] = system: Vesicular stomatitis virus; test: Antiviral activity against VSV in human HeLa cells assessed as protection against virus-induced cytopathicity; assay type: functional, organism-based
Feline coronavirus = test: Antiviral activity against Feline coronavirus in feline […] cells assessed as inhibition of virus-induced cytopathicity; assay type: functional, organism-based; conditions: Alphacoronavirus 1

Cc1cc(C)cc(S(=O)(=O)c2c(C(=O)NC(C)C(N)=O)[nH]c3ccc(Cl)cc23)c1 (configuration not stated)
EC50 [1]: > 20 µM
EC50 (Influenza B virus [2]): > 4 µM
IC50 [3]: 0.112 µM
EC50 (Influenza B virus [4]): > 4 µM
EC50 (Influenza A virus [5]): > 4 µM
IC50 [6]: 0.009 µM
IC50 [7]: 0.096 µM
EC50 (Influenza A virus H3N2 [8]): > 4 µM
IC50 [9]: 0.014 µM
IC50 [10]: 2.49 µM
EC50 (Sindbis virus): > 20 µM
EC50 (Coxsackievirus B4 [11]): 6 µM
MCC at 72 h [12]: > 100 µM
EC50 (Human alphaherpesvirus 1 [13]): > 100 µM
EC50 (Human alphaherpesvirus 1 [14]): > 100 µM
EC50 (Felid alphaherpesvirus 1): > 20 µM
EC50 [15]: 0.0016 µM
EC50 [16]: > 100 µM
EC50 (Influenza A virus [17]): > 4 µM
IC50 [18]: > 1 µM
MCC [19]: 20 µM
MCC at 72 h [20]: 100 µM
CC50 [21]: 16 µM
EC50 [22]: > 10 µM
IC50 [23]: 0.19 µM
IC50 [24]: 3.8 µM
EC50 (Vaccinia virus): > 100 µM
IC50 (L1210): 12 µM
EC50 [25]: > 100 µM
IC50 (CCRF-CEM): 11 µM
MCC at 72 h [26]: 100 µM
EC50 (Punta Toro virus): > 20 µM
IC50 [27]: 0.66 µM
EC50 (Human respirovirus 3): > 20 µM
CC50 [28]: 39.3 µM
IC50 [29]: 0.02 µM
EC50 (Human alphaherpesvirus 2): > 100 µM
EC50 (Influenza A virus H3N2 [30]): > 4 µM
EC50 (Coxsackievirus B4 [31]): > 20 µM
EC50 [32]: > 100 µM
EC50 (Feline coronavirus): > 20 µM

Cc1cc(C)cc(S(=O)(=O)c2c(C(N)=O)[nH]c3ccc(Cl)c(F)c23)c1
EC50 [1]: > 100 µM
EC50 (Influenza B virus [2]): > 4 µM
IC50 [3]: 0.002 µM
EC50 (Influenza B virus [4]): > 4 µM
EC50 (Influenza A virus [5]): > 4 µM
EC50 (Influenza A virus H3N2 [8]): > 4 µM
IC50 [10]: 0.029 µM
EC50 (Sindbis virus): > 100 µM
EC50 (Coxsackievirus B4 [11]): 27 µM
MCC at 72 h [12]: > 100 µM
EC50 (Human alphaherpesvirus 1 [13]): > 20 µM
EC50 (Human alphaherpesvirus 1 [14]): > 20 µM
EC50 (Felid alphaherpesvirus 1): > 100 µM
EC50 [15]: 0.001 µM
EC50 [16]: > 20 µM
EC50 (Influenza A virus [17]): > 4 µM
MCC [19]: 20 µM
MCC at 72 h [20]: > 100 µM
CC50 [21]: 40.6 µM
EC50 [22]: > 10 µM
IC50 [23]: 0.006 µM
IC50 [24]: 14 µM
EC50 (Vaccinia virus): > 20 µM
IC50 (L1210): 46 µM
EC50 [25]: > 100 µM
IC50 (CCRF-CEM): > 28 µM
MCC at 72 h [26]: > 100 µM
EC50 (Punta Toro virus): > 100 µM
EC50 (Human respirovirus 3): > 100 µM
CC50 [28]: > 100 µM
IC50 [29]: 0.003 µM
EC50 (Human alphaherpesvirus 2): > 20 µM
EC50 (Influenza A virus H3N2 [30]): > 4 µM
EC50 (Coxsackievirus B4 [31]): 100 µM
EC50 [32]: > 100 µM
EC50 (Feline coronavirus): > 100 µM

Reference: ChEMBL document CHEMBL1153955, “Indolylarylsulfones bearing natural and unnatural amino acids. Discovery of potent inhibitors of HIV-1 non-nucleoside wild type and resistant mutant strains reverse transcriptase and coxsackie B4 virus” (J Med Chem, 2009)
